A short description of data set [1]: Clearance in rat liver microsomes at 1 uM measured after 60 mins by LC-MS/MS analysis. In kind it is ADME, Microsome. As to conditions: read-out: CLH. The method in brief:
(§1)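 Compound 1 µM with human or rat microsomes 0.5 mg/mL, preincubated 10 min at 37 °C in 100 mM potassium phosphate pH 7.4, 10 mM MgCl2; started with NADPH, sampled 0–60 min, quenched with cold acetonitrile, LC–MS/MS. A parallel no-NADPH control was run.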

For the next data set, the target named is PI3K p110 beta/p85 alpha (Homo sapiens, UniProt P42338). The experiment in a line: Inhibition of N-terminal His6-tagged human recombinant full length PI3Kbeta co-expressed with human recombinant full length P85alpha in baculovirus infected Sf21 cells using PIP2 peptide as substrate incubated for 1 hr in presence ATP by ADP-Glo Kinase Assay. The essentials: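 ADP-Glo reagent 1 for 40 min, then reagent 2 with 60 min equilibration before reading. IC50 taken from inhibition curves; average of at least two runs.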
Sequence of PI3K p110 beta/p85 alpha (P27986 whole entry): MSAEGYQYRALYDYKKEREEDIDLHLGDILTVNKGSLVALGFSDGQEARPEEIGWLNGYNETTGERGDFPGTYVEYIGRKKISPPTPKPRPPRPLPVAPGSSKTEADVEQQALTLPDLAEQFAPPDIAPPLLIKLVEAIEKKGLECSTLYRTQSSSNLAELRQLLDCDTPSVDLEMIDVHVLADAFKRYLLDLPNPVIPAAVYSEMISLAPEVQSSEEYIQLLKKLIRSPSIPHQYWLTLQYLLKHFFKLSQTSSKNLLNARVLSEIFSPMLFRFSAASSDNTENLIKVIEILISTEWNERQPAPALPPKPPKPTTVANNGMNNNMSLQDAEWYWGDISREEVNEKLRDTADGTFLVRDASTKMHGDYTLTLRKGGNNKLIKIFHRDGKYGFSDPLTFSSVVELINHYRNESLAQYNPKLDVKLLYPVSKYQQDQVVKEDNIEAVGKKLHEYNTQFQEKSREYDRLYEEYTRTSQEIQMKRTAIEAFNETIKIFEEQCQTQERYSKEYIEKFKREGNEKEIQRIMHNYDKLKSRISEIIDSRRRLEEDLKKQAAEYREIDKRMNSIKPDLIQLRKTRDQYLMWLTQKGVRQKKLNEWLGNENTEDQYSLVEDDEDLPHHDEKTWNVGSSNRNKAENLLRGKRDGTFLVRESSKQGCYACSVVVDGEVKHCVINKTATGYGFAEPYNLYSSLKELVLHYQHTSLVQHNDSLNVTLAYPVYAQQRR
Sequence of PI3K p110 beta/p85 alpha (P42338 whole entry): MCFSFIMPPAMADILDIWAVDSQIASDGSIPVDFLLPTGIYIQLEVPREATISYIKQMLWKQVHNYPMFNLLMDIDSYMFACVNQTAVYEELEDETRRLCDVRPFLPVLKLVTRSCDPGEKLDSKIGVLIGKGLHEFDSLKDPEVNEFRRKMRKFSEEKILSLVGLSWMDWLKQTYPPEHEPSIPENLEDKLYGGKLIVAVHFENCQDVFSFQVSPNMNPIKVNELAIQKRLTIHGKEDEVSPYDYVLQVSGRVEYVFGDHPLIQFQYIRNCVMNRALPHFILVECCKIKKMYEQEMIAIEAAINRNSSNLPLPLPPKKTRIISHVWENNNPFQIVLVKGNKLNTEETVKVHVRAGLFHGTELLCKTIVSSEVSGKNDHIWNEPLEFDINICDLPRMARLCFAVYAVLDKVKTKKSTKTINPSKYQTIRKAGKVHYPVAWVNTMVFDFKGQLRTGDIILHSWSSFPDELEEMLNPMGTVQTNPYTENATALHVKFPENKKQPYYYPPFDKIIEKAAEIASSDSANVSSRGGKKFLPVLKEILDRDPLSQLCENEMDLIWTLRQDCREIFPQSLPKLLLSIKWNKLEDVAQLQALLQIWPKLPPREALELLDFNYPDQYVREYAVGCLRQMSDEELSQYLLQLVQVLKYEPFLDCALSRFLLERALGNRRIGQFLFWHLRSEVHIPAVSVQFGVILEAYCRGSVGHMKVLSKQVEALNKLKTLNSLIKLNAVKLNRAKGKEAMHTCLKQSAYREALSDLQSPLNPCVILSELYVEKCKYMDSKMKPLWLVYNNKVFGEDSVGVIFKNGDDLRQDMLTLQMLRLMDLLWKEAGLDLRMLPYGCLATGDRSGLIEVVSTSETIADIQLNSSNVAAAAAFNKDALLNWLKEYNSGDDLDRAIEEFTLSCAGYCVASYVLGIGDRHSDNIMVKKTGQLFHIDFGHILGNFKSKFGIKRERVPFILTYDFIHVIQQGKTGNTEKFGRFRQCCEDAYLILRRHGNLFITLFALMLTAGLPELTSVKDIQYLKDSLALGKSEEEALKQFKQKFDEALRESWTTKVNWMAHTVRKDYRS

The next data set concerns the target T1, CYP1A2 (Homo sapiens, UniProt P05177).
T1 sequence (P05177 whole entry): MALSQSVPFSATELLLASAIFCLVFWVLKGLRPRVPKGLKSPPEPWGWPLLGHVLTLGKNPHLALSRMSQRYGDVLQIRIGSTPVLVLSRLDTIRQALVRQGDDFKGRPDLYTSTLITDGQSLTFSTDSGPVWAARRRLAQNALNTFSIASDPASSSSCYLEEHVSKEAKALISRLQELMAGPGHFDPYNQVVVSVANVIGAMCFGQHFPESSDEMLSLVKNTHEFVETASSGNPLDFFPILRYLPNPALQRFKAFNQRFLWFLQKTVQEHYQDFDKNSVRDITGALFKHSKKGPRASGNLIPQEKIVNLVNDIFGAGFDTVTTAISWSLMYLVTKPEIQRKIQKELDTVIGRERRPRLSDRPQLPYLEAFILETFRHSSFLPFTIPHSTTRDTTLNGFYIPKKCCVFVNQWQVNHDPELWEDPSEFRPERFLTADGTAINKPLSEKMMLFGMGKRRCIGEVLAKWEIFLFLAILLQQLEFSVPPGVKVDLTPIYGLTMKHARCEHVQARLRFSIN
The experiment in a line: Inhibition of CYP1A2 in human liver microsomes using phenacetin as substrate at 10 uM preincubated for 10 mins followed by incubation with NADPH for 10 mins by LC- MS/MS analysis. Format: ADME. As to conditions: probe phenacetin, time 20 min. The method in brief:
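Human liver microsomes 0.25 mg/mL with probe substrate (CYP1A2 10 µM phenacetin; CYP2D6 5 µM dextromethorphan; CYP3A4 2 µM midazolam), test compound 10 µM; 10 min preincubation at 37 °C, NADPH added (final 10 mM), 10 min at 37 °C; stopped with cold acetonitrile containing internal standards; LC-MS/MS.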
A general note: Liver microsomes are vesicles of endoplasmic reticulum, rich in cytochrome P450 enzymes.

Data set [2] is described as follows: Half life in Sprague-Dawley rat at 5 mg/kg, iv measured after 24 hrs by LC-MS/MS analysis. Format: ADME, organism-based. The following applies: in vivo. The method in brief:
(§2)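 Male SD rats (n=6), single 5 mg/kg intravenous dose; heparinised blood at 0.083–24 h, centrifuged at 4 °C; plasma quantified by LC–MS/MS; noncompartmental parameters.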

Data set [3] in a line: Volume of distribution in Sprague-Dawley rat at 5 mg/kg, iv measured after 24 hrs by LC-MS/MS analysis. In kind it is ADME, organism-based. As to conditions: in vivo. The essentials:
as §2

Data set [4] has as its target Serine/threonine-protein kinase mTOR (Homo sapiens, UniProt P42345). The experiment in a line: Inhibition of N-terminal FLAG-tagged human recombinant mTOR (1362 to end residues) using ULight-4E-BP1 (Thr37/46) peptide as substrate incubated for 1 hr in presence of ATP by Lance Ultra assay. The method in brief:
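ULight-4E-BP1 (Thr37/46) peptide with 13 µM ATP; 1 h at room temperature. Stopped with EDTA quench buffer plus Eu-anti-phospho-4E-BP1, 15 min shake and 60 min equilibration, TR-FRET read. IC50 from inhibition curves; average of at least two runs.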

Another data set concerns NCI-H460. The experiment in a line: Antiproliferative activity against human NCI-H460 cells harboring PIK3CA mutation assessed as reduction in cell viability after 3 days by CellTiter-Glo luminescence assay. The following applies: NCI-H460, 72 h. In kind it is functional, cell-based. The method in brief: (§3)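 ATCC lines, 10% FBS: T47D, H1975, H460 in RPMI1640; U87MG in DMEM; A549 in F12K. Seeded 3×10^3 per well the day before, exposed to 3-fold serial dilutions or DMSO for 3 days at 37 °C, 5% CO2; CellTiter-Glo luminescence.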

A short description of data set [5]: Half life in human liver microsomes at 1 uM by LC-MS/MS analysis. Format: ADME, Microsome. The method in brief:
as §1

The target of data set [6] is Voltage-gated inwardly rectifying potassium channel KCNH2 (Homo sapiens, UniProt Q12809). The experiment in a line: Inhibition of human ERG expressed in CHO cells assessed as inhibition of channel tail current at holding potential of -80 mV by Qpatch assay. In kind it is cell-based. The essentials:
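CHO cells stably expressing hERG, QPatch in single-hole mode at room temperature, held at […]; each concentration superfused to steady-state block (three superimposable traces), washout between concentrations; cisapride as quality control.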
(In patch-clamp work, channel activity is measured electrically.)

Data set [7] concerns the target Phosphatidylinositol 4,5-bisphosphate 3-kinase catalytic subunit alpha isoform (Homo sapiens) (UniProt P42336). The experiment in a line: Inhibition of PI3Kalpha in human T47D cells assessed as inhibition of insulin-stimulated Akt phosphorylation at Ser473 residue at 0.3 uM preincubated for 2 hrs followed by incubation with insulin for 2 hrs by western blot analysis relative to control. Format: cell-based. The following applies: time 4.0 hrs. The method in brief:
(§4)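 T47D cells given compound at 37 °C for 2 h, then stimulated with 1 µg/mL insulin for 2 h; lysed in RIPA with protease/phosphatase inhibitors and 1 mM PMSF; BCA-normalised SDS-PAGE, PVDF blot probed overnight at 4 °C for total Akt and pAkt Ser473, infrared secondary detection.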
On the technique in general: In western blotting, separated proteins are transferred to a membrane and probed.

Data set [8] is described as follows: Clearance in human liver microsomes at 1 uM measured after 60 mins by LC-MS/MS analysis. As to conditions: read-out: CLH. Format: ADME, Microsome. The method in brief:
as §1

The nature of data set [9]: Clearance in Sprague-Dawley rat at 5 mg/kg, iv measured after 24 hrs by LC-MS/MS analysis. The following applies: in vivo. In kind it is ADME, organism-based. The essentials:
as §2

The subject of a further data set is NCI-H1975. In words: Antiproliferative activity against human NCI-H1975 cells harboring PIK3CA mutation assessed as reduction in cell viability after 3 days by CellTiter-Glo luminescence assay. As to conditions: NCI-H1975, 72 h. In kind it is functional, cell-based. The essentials:
as §3

The nature of data set [10]: Metabolic stability in human liver microsomes assessed as parent compound remaining at 1 uM preincubated for 10 mins followed by incubation in phosphate buffer at pH 7.4 for 60 mins by LC-MS/MS analysis. As to conditions: time 70 min, read-out: Stabilty. Format: ADME, Microsome. The essentials:
as §1

A short description of data set [11]: AUC (0 to infinity) in Sprague-Dawley rat at 5 mg/kg, iv measured after 24 hrs by LC-MS/MS analysis. Details: route intravenous, dose 5 mg/kg, time 24 hrs. As to conditions: in vivo. Format: ADME, organism-based. The essentials:
as §2

The target of data set [12] is Phosphatidylinositol 4,5-bisphosphate 3-kinase catalytic subunit alpha isoform (Homo sapiens) (UniProt P42336). The experiment in a line: Inhibition of PI3Kalpha in human T47D cells assessed as inhibition of insulin-stimulated Akt phosphorylation at Ser473 residue at 3 uM preincubated for 2 hrs followed by incubation with insulin for 2 hrs by western blot analysis relative to control. In kind it is cell-based. As to conditions: time 4.0 hrs. The essentials:
as §4

A short description of data set [13]: Metabolic stability in rat liver microsomes assessed as parent compound remaining at 1 uM preincubated for 10 mins followed by incubation in phosphate buffer at pH 7.4 for 60 mins by LC-MS/MS analysis. The following applies: time 70 min, read-out: Stabilty. Format: ADME, Microsome. The essentials:
as §1

As a reminder, the IC50 is the concentration that gives 50% inhibition. A word on the Ki: it is the equilibrium dissociation constant of an inhibitor or competing ligand from its target. In general, inhibition refers to the percentage by which the read-out fell short of the control. One may read the half-life as the time in which the quantity being followed falls by half. Lower therefore signals rapid decline. Broadly, the Vd is the apparent volume that relates the amount in the body to the concentration in plasma or blood. As usually defined, the clearance is a measure of how efficiently the substance is removed, as volume per time. A lower clearance goes with a low capacity for elimination. A word on the AUC(0-inf): it is the area under the concentration-time curve extrapolated to infinity. The low end stands for low exposure, the high end for high exposure.

Bounds are passed on as bounds.

Sequence of Phosphatidylinositol 4,5-bisphosphate 3-kinase catalytic subunit alpha isoform (Homo sapiens) (P42336 whole entry, canonical isoform): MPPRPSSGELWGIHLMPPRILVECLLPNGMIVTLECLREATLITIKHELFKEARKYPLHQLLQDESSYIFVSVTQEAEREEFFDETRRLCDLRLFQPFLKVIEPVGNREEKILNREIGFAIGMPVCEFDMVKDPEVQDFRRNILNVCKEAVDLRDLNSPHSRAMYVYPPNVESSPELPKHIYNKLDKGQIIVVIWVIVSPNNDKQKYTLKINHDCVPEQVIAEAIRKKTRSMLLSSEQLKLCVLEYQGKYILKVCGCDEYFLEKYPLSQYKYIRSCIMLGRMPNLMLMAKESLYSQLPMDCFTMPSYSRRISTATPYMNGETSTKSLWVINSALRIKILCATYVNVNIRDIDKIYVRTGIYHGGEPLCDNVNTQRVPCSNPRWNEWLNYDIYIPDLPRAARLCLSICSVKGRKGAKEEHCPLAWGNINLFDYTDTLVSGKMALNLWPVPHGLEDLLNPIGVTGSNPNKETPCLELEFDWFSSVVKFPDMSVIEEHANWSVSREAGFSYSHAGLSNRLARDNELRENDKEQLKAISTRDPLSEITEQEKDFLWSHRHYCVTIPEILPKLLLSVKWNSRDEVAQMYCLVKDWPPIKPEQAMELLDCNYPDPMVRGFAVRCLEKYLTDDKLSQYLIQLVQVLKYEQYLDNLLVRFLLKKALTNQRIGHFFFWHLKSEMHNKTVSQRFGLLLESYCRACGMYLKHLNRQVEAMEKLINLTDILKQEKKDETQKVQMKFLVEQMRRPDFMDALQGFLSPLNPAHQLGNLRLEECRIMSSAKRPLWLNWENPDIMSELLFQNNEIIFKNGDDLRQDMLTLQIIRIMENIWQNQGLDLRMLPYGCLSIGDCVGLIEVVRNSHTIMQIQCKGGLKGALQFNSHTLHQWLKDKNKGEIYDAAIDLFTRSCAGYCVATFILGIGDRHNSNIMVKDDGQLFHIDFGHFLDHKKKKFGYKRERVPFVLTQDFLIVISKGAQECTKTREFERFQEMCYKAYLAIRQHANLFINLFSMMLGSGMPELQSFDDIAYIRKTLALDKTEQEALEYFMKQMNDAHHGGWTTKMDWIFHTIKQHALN
Sequence of Voltage-gated inwardly rectifying potassium channel KCNH2 (Q12809 whole entry, the tested form may be a part): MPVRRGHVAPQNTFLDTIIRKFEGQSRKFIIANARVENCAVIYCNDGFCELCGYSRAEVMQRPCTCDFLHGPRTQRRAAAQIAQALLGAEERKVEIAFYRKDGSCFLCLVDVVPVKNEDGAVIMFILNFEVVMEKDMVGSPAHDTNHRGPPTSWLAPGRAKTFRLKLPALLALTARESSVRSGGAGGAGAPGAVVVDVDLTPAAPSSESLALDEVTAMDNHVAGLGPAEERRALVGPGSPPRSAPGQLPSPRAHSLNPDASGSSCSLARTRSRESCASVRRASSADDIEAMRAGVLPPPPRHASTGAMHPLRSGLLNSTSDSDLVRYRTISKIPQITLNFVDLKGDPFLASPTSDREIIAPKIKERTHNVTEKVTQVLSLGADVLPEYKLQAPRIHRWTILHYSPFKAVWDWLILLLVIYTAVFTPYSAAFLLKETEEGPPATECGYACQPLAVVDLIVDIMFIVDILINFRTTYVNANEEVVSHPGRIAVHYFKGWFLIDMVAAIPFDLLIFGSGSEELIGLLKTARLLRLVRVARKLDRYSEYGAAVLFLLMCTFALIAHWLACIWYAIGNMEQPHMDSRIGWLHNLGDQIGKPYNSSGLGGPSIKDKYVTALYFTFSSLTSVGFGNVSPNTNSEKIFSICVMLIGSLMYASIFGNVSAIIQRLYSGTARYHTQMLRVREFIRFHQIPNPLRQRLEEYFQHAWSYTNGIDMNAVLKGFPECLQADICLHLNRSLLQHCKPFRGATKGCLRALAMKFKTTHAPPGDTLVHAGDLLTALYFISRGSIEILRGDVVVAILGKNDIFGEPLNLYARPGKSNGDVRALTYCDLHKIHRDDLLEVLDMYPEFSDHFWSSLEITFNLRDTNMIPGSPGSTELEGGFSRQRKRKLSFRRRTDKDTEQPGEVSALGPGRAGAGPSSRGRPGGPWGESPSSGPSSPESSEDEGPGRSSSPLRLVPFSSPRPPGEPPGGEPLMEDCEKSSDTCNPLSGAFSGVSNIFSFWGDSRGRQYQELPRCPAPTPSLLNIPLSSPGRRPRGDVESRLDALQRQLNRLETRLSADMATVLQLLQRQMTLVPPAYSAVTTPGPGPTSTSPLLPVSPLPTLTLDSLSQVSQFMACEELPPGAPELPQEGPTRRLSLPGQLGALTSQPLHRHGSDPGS

Regarding `N#Cc1c(N2CCOCC2)sc(-c2nc[nH]n2)c1-c1ccc(NC(=O)Nc2ccccc2Cl)cc1`, the microsomal CLint at 1 µM worked out at 32.8 µL/min/mg in [1] and 24.8 µL/min/mg in data set [8]. Moreover, the half-maximal inhibitory concentration (IC50) was 0.108 µM at PI3K p110 beta/p85 alpha; 1.8 µM in data set [4]; 0.2 µM in the data set on NCI-H460; over 30 µM in [6]; 1.06 µM with NCI-H1975. The Ki at PI3K p110 beta/p85 alpha amounted to 0.089 µM. Besides, the inhibition at 10 min, 10 µM on CYP1A2 amounted to 27.8%. The compound further showed a half-life in data set [2] of 1.98 h. Besides, in [3], the Vd stood at 8.6 L/kg. This compound yielded a half-life at 1 µM in data set [5] of 0.972 h. Besides, the results for the inhibition in data set [7] and in data set [12] were 59% and 90%, respectively. In data set [9], the clearance was determined as 3.14 L/h/kg. Also, the remaining at 1 h, 1 µM in data set [10] came to 47.8%; in [13], 42.6%. The AUC(0-inf) in [11] came out at 1.62 µg·h/mL.

The values above are taken from ChEMBL document CHEMBL4765307, “Design, synthesis and biological activity of novel 2,3,4,5-tetra-substituted thiophene derivatives as PI3Kα inhibitors with potent antitumor activity” (Eur J Med Chem, 2020).
